Bioassay records (PubChem BioAssay)
OX1R antag-1: human HCRTR1 antagonism | CHO/OX1R cells, Fluo-8 calcium fluorescence, orexin A | inhibition, % at 5 µM | O43613 | AID 434989 | 0.43% of 330,000 active;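 active means inhibition above its plate's threshold, mean inhibition of all tested compounds on the plate plus 3 SD, cut at about 37% in these data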
Target sequence (O43613 whole entry, looked up): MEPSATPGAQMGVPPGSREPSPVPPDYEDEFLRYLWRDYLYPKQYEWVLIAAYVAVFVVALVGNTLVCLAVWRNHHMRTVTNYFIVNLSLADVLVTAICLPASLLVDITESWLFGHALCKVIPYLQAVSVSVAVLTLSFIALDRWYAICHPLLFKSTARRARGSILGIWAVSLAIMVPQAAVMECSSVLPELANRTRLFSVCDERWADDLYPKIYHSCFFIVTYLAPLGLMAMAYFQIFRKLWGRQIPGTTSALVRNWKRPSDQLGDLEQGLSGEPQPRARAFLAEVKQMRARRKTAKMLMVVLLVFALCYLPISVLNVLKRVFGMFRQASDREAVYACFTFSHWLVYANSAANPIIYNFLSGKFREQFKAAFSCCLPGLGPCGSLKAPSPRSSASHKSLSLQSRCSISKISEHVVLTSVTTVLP
M1 ag parental: counter-screen for M1 agonists: effect in parental CHO-K1 cells | Fluo-8 calcium fluorescence; scaled to maximal ATP response, vehicle zero | activation, % at 3 µM | 0.48% of 360,000 active | AID 602248; in the data active means activation above about 15%;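 further: untransfected CHO-K1 host cells lacking M1 receptor as counterscreen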
CHO-K1 Ca antag: counter-screen for M1 antagonists: effect in parental CHO-K1 cells. ATP-induced calcium, Fluo-8 fluorescence. inhibition, % at 3 µM. 0.6% of 360,000 active;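 active means inhibition above a per-plate cutoff, the plate's mean sample inhibition plus 3 SD, cut at about 24% in these data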
CHO parental Ca: counter-screen for OX1R antagonists: effect in parental CHO cells. 0.63% of 330,000 active. parental CHO-K1, ATP-induced calcium, Fluo-8 fluorescence. inhibition, % at 5.6 µM;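 active means inhibition above that plate's mean sample inhibition plus 3 SD, cut at about 26% in these data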
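test system = CHO parental line | reagent = ATP stimulus | measured by = intracellular calcium via Fluo-8 no-wash fluorescent dye | control set = ATP and no-ATP DMSO wells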
M1 PAM parental: counter-screen for M1 PAMs: effect in parental CHO-K1 cells; ATP EC20, Fluo-8 calcium fluorescence; 0% at ATP EC20, 100% at ATP max; activation, % at 3 µM; 0.02% of 360,000 active;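 active means activation above the run cutoff, the mean activation of all test compounds plus 3 SD, cut at about 40% in these data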;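 further: peak over basal fluorescence ratio in a 140 s read after ATP addition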
OX1R antag-2: blocks the human orexin 1 receptor; O43613; OX1R-expressing cells, FRET antagonist read-out; inhibition, % at 6.6 µM; 1.8% of 330,000 active; in the data active means inhibition mostly above about 38%, no sharp cut-off; inactive means mostly below about 40%
A number is an active result; n = inactive; x = not tested or not shown. Hits are enriched below; roughly 2.9% of the tested compounds scored in any of these assays.

SMILES | OX1R antag-1 | M1 ag parental | CHO-K1 Ca antag | CHO parental Ca | M1 PAM parental | OX1R antag-2
O=C(Nc1ccc(Br)cc1)NC1CCCCCCC1 | n | n | n | 40 | n | n
COc1ccc(C(=O)Nc2nc3c(s2)Cc2cc(OC)ccc2-3)cc1 | n | n | n | n | n | n
CNc1nnc(Sc2ncccc2[N+](=O)[O-])s1 | n | n | n | n | n | 48
Cc1ccc(S(=O)(=O)NCc2ccccn2)c(C)c1C | n | n | n | n | n | n
CCCCSc1nc(C)cc(SCC(=O)N/N=C/c2cccc(OC)c2O)n1 | 57 | n | n | 34 | n | n
Cc1ccc(Cc2cnc(NC(=O)c3ccco3)s2)cc1 | n | n | n | n | n | n
Cc1cccc(N2CCN(S(=O)(=O)c3ccc4c(c3)CCC(=O)N4)CC2C)c1 (centres undefined) | n | n | n | 39.9 | n | n
CC(NC(=O)[C@H](NC(=O)[C@@H]1Cc2ccccc2CN1)c1ccccc1)c1ccccc1 (some centres undefined) | n | n | n | n | n | 50.0
Cc1cc(NC(=O)COC(=O)CC2CCCC2)c([N+](=O)[O-])cc1C | n | n | n | n | n | n
O=C1Nc2ccccc2O/C1=C\c1ccccc1Br | n | n | n | n | n | 44.8
C/C(=N/OCC(=O)NCCCCCCNC(=O)CO/N=C(/C)c1cccs1)c1cccs1 | n | n | n | n | n | 71
Cc1ccc(SCCC(=O)OCC(=O)NCC2CCCCC2)cc1 | n | n | n | n | n | n
CC(Oc1ccc(Cl)cc1)C(=O)Nc1ccc(S(=O)(=O)N2CCOCC2)cc1 (centres undefined) | n | 36 | n | n | n | n
O=C(COC(=O)CNC(=O)c1ccc(Cl)c([N+](=O)[O-])c1)NC(=O)c1ccccc1 | n | n | n | n | n | 51
CCCCN(C(C)=O)c1c(CC)nc2ccc(C(=O)NCCOc3ccc(OC)cc3)cn12 | x | n | n | x | n | x
Cn1c(=O)c(NCCO)c2c3c(cccc31)C(=O)c1ccccc1-2 | 103 | 34 | n | 96 | n | n
O=C(OCC#CCSc1nnc(-c2ccccc2)o1)c1cccs1 | n | n | n | n | n | n
CC1(C)C(=O)Nc2ccccc2N1C(=O)COC(=O)CSc1ccc(Cl)cc1 | n | n | n | n | n | n
O=C(CN1C(=O)c2ccccc2C1=O)NC1CCS(=O)(=O)C1 (centres undefined) | x | n | n | x | n | x
CN1/C(=C\C(=O)COC(=O)c2ccc(O)cc2)C(C)(C)c2ccccc21 | 47 | n | n | 54 | n | n
CCOC(=O)C1=CCN(S(=O)(=O)c2ccc(F)cc2)C1c1cccc(F)c1 (centres undefined) | x | n | 27 | x | n | x
COc1ccccc1N1C(=O)CC(Nc2ccc(N3CCOCC3)cc2)C1=O (centres undefined) | n | n | n | n | n | 71.1
CN(C(=O)c1ccc(NC(=O)Cc2ccc(NC(=O)C3CCCN(C(=O)C4CCC4)C3)cc2)cc1)C1CCCC1 (centres undefined) | x | n | n | x | n | x
COc1ccc(S(=O)(=O)Nc2ccc3c(c2)C(=O)N([C@H](C)CO)C[C@H](C)[C@@H](CN(C)S(C)(=O)=O)O3)cc1 | n | n | n | n | n | n
O=C(CNc1ccccc1)N/N=C/c1ccc([N+](=O)[O-])o1 | n | n | n | n | n | 51.1
SMILES | OX1R antag-1 | M1 ag parental | CHO-K1 Ca antag | CHO parental Ca | M1 PAM parental | OX1R antag-2
Cc1ccc(-c2c(C(=O)N/N=C/c3ccco3)nnn2-c2nonc2N)cc1 | n | 16 | n | n | n | n
CN(C)c1ccc(C(O)c2cc3ccccc3s2)cc1 (centres undefined) | x | n | n | x | n | x
COc1ccc(-c2noc(C(C)NC(=O)c3ccco3)n2)cc1OC (centres undefined) | n | n | n | n | n | n
COC(=O)C(Cc1ccc(OC(=O)c2ccc(C(F)(F)F)cc2)cc1)N1Cc2ccccc2C1=O (centres undefined) | n | n | 25 | 40 | n | n
COC(=O)c1ccc(COC(=O)CCNS(=O)(=O)c2ccc(C)c(C)c2)cc1 | x | n | n | x | n | x
CCCCOc1ncnc2c1[nH]c1ccc(F)cc12 | n | 16 | 28 | 32 | n | n
CCCCN(C(=O)CSc1nnc(-c2ccc(OC)cc2)n1CC)c1c(N)n(Cc2ccccc2)c(=O)[nH]c1=O | n | n | 28 | n | n | n
COc1ccccc1NC(=O)C(C)Sc1nc2ccccc2c(=O)n1CC1CCCO1 (centres undefined) | n | n | n | n | n | n
Cc1cc(NCc2ccccn2)n2c(nc3ccccc32)c1C#N | x | n | n | x | n | x
Cc1cc(C)c(S(=O)(=O)Cc2ccccc2)c(=O)[nH]1 | n | n | 24.6 | n | n | n
CN(C)C=Nc1ccc2nc3c(cc2c1)[nH]c1ccccc13 | n | n | n | n | n | 55
Cc1cccc2c1cnn2C(=O)CCC(=O)NCC(C)c1ccccc1 (centres undefined) | n | n | n | n | n | n
O=C(Nc1nc2ccccc2s1)c1ccc(Cl)s1 | n | n | n | n | n | 43
O=C(N/N=C/c1cccc(OC2CSC2)c1)c1ccccc1O | n | n | n | n | n | 71.5
CCOC(=O)C1=C(CC)Nc2ccccc2N=C1NC(=O)Nc1ccc(Cl)c(Cl)c1 | 64 | n | n | 64 | n | 96
Cc1ccc(S(=O)(=O)CC(c2ccccc2)N2CCOCC2)cc1 (centres undefined) | n | n | n | n | n | n
CN(C)S(=O)(=O)c1cccc(NC(=O)c2ccc(COc3ccccc3)cc2)c1 | n | 18 | 30 | 56 | n | n
Cc1ccc(NCC(=O)N/N=C\c2ccc([N+](=O)[O-])o2)cc1 | n | n | n | n | n | n
O=C(Nc1ccccc1N1CCCC1)C1CCN(S(=O)(=O)c2ccc(F)cc2)CC1 | n | n | n | n | n | n
CCc1ccc(CN(C)C(=O)C2=CC=CN3CCS(=O)(=O)N=C23)cc1 | x | n | n | x | n | x
CC(CCc1ccccc1)NC(=O)CNc1cccc([N+](=O)[O-])c1 (centres undefined) | n | 15 | n | n | n | n
O=c1c2ccccc2nc2c3ccccc3cnn12 | n | n | n | n | n | 41.2
O=C(NCCC1=CCCCC1)C1CCN(C(=O)Cc2ccccc2)CC1 | n | n | n | n | n | n
CCOc1ccc(-c2nc(CSCC(=O)N3CCN(c4cccc(OC)c4)CC3)c(C)o2)cc1 | 44 | n | n | 75 | n | 54
